Data set [1] has as its target T1, Pyrroline-5-carboxylate reductase 1, mitochondrial (Homo sapiens, UniProt P32322).
T1 sequence (P32322 whole entry): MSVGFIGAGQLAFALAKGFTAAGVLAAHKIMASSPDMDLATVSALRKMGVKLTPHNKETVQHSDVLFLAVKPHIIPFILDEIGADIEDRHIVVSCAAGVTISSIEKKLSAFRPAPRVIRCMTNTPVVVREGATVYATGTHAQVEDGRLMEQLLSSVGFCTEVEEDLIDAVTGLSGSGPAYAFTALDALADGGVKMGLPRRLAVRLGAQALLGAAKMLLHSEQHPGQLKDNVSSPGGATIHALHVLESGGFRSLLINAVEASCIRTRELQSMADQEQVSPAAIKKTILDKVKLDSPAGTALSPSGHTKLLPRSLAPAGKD
Description: Inhibition of 6x-His-tagged and SUMO tagged human PYCR1 expressed in Escherichia coli BL21 (DE3) cells assessed as reduction in NADH oxidation incubated for 1 hr.

The test system of data set [2] is SUM-159-PT. Briefly: Effect on leucine content in human SUM159PT cells at 1 to 100 uM by LC-MS analysis relative to control. The class given is ADME, cell-based. In a few lines: (§1)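 Human breast cancer SUM-159-PT cells were incubated with test agent at 1, 5, 20 and 100 µM (or at 100 µM alone). The cells were then lysed, and proline and the essential amino acids were quantified by LC-MS. Each amino acid level was compared against an untreated control culture.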

For data set [3], the system named is SUM-159-PT. Description: Toxicity in human SUM159PT cells assessed as reduction in cell viability at 100 uM. The class given is cell-based.
The subject of data set [4] is SUM-159-PT. Briefly: Effect on methionine content in human SUM159PT cells at 1 to 100 uM by LC-MS analysis relative to control. The class given is ADME, cell-based. In a few lines:
as §1

Data set [5] concerns SUM-159-PT. Description: Effect on phenylalanine content in human SUM159PT cells at 1 to 100 uM by LC-MS analysis relative to control. The format is ADME, cell-based. In a few lines: as §1
The subject of data set [6] is SUM-159-PT. Briefly: Effect on tryptophan content in human SUM159PT cells at 1 to 100 uM by LC-MS analysis relative to control. The format is ADME, cell-based. In a few lines:
as §1

Data set [7] concerns SUM-159-PT. Briefly: Effect on isoleucine content in human SUM159PT cells at 1 to 100 uM by LC-MS analysis relative to control. The class given is ADME, cell-based. In a few lines: as §1
Data set [8] deals with SUM-159-PT. Description: Effect on valine content in human SUM159PT cells at 1 to 100 uM by LC-MS analysis relative to control. The format is ADME, cell-based. In a few lines:
as §1

Data set [9] deals with T2, Amine oxidase [flavin-containing] B (Homo sapiens, UniProt P27338).
T2 sequence (P27338 whole entry): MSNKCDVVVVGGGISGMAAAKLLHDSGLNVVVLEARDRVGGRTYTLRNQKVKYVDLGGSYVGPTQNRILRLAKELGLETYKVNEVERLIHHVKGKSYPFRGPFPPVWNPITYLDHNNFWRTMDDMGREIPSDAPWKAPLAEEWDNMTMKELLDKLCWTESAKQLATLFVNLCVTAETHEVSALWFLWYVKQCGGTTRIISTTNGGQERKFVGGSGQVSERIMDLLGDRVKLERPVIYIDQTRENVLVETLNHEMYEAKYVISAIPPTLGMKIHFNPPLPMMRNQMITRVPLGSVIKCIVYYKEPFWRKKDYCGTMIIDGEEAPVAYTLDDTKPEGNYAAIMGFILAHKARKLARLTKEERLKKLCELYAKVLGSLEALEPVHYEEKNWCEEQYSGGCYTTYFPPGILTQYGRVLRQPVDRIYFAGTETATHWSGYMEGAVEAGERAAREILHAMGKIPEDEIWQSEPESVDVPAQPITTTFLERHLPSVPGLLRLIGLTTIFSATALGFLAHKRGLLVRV
Briefly: Inhibition of MAOB (unknown origin).

For data set [10], the system named is SUM-159-PT. Briefly: Effect on methionine content in human SUM159PT cells at 100 uM by LC-MS analysis relative to control. The class given is functional, cell-based. In a few lines:
as §1

The subject of data set [11] is SUM-159-PT. Briefly: Effect on leucine content in human SUM159PT cells at 100 uM by LC-MS analysis relative to control. The class given is functional, cell-based. In a few lines: as §1
The test system of data set [12] is SUM-159-PT. Briefly: Effect on phenylalanine content in human SUM159PT cells at 100 uM by LC-MS analysis relative to control. The format is functional, cell-based. In a few lines: as §1
Data set [13] has as its system SUM-159-PT. Briefly: Effect on tryptophan content in human SUM159PT cells at 100 uM by LC-MS analysis relative to control. The class given is functional, cell-based. In a few lines:
as §1

Data set [14] concerns SUM-159-PT. Briefly: Effect on isoleucine content in human SUM159PT cells at 100 uM by LC-MS analysis relative to control. The format is functional, cell-based. In a few lines:
as §1

For data set [15], the system named is SUM-159-PT. Description: Effect on valine content in human SUM159PT cells at 100 uM by LC-MS analysis relative to control. The class given is functional, cell-based. In a few lines:
as §1

pIC50: −log10 of the molar value. Calls of active or inactive are those of the source. No cut-off for these calls is given here.

Consider `C#CCN(C)Cc1ccc(C(C)=O)cc1`, for which the pIC50 in [1] is 3.74. On the same count and under the same terms, as for `C#CCN(CC)Cc1ccc(Br)cc1`, the figure is 4.24; as for `C#CCN(C)Cc1ccc(Cl)cc1`, 4.89; as for `C#CCN(C)Cc1ccc(Cl)cc1Br`, 4.18. Still for that read-out and setting: as for `C=CCN(C)Cc1ccc(Br)cc1`, the figure is < 3.30; as for `C#CCN(CC(=O)OC(C)(C)C)Cc1ccc(Br)cc1`, < 3.30; as for `C#CCN(C)Cc1c(Cl)cccc1Cl`, < 3.30.

`C#CCN(C)Cc1cc(Cl)cc(Cl)c1`: the negative logarithm of the IC50 (pIC50) in data set [1] is < 3.30.

As for `C#CCN(Cc1ccc(Br)cc1)C(C)=O`, in data set [1], the negative logarithm of the IC50 (pIC50) was < 3.30. The same measure, in the same setting: to `C#CCN(C)Cc1ccc(C(F)(F)F)cc1` belongs 4.19. Still for that read-out and setting: to `CNCc1ccc(Br)cc1` belongs 3.79; to `C#CCN(C)Cc1cc(C)no1`, < 3.30. Same read-out and setting: to `C#CCN(C)Cc1cccc(Br)c1` belongs 3.56. As to `C#CCN(Cc1ccc(Br)cc1)CC1CC1`, the negative logarithm of the IC50 (pIC50) in [1] was < 3.30. On the same count and under the same terms, to `C#CCN(C)Cc1ccc(C)cc1` belongs 4.40.

As to `C#CCN(Cc1ccc(Br)cc1)C(C)C`, the negative-log IC50 (pIC50) in [1] was < 3.30. Same read-out and setting: to `C#CCN(C)Cc1cccc(Cl)c1` belongs 4.28. On the same count and under the same terms, as for `C#CCN(C)Cc1ccc(I)cc1`, the figure is 5.01; as for `C#CCN(C)Cc1ccc2ccccc2c1`, 4.68. `C#CCN(C)Cc1ccc(Cl)cc1Cl`: the pIC50 in data set [1] is 5.04. On the same count and under the same terms, as for `C#CCN(Cc1ccc(Br)cc1)S(C)(=O)=O`, the figure is < 3.30; as for `CCCN(C)Cc1ccc(Br)cc1`, 3.47. On to `C#CCN(C)Cc1ccc(F)cc1`, for which the pIC50 in data set [1] was 3.51. In the case of `C#CCN(Cc1ccc(Br)cc1)Cc1cc(C)no1`, the pIC50 in data set [1] was 4.00.

Take `C#CCN(C)Cc1ccc(-c2ccccc2)cc1`: the pIC50 in [1] is 3.50. In the case of `C#CCN(C)Cc1ccc(C)cc1C`, the pIC50 in [1] is 4.26. Same read-out and setting: as for `C#CCN(C)C(C)c1ccc(Br)cc1` (centres undefined), the figure is 3.50; as for `C#CCNCc1ccc(Br)cc1`, 4.00. Consider `C#CCN1Cc2ccc(Br)cc2C1`, for which, in [1], the pIC50 is < 3.30.

`C#CCN(C)Cc1ccc(-c2ccc(F)cc2)cc1`: the negative logarithm of the IC50 (pIC50) in data set [1] is 3.68. With `C#CCN(C)Cc1cccc([N+](=O)[O-])c1`, the pIC50 in data set [1] is 3.40. On the same count and under the same terms, to `CC#CCN(C)Cc1ccc(Br)cc1` belongs 4.80; to `CN(CC#Cc1ccccc1)Cc1ccc(Br)cc1`, 4.15. Take `C#CCN(C)Cc1ccc(Cl)c(C(F)(F)F)c1`: in data set [1], the negative logarithm of the IC50 (pIC50) was 4.37. The same measure, in the same setting: to `C#CCN(Cc1ccc(Br)cc1)Cc1ccc(Br)cc1` belongs 4.04; to `C#CCN(C)Cc1ccc(C(C)C)cc1`, 3.85. Still for that read-out and setting: to `CN(Cc1ccccc1)Cc1ccc(Br)cc1` belongs < 3.30; to `CN(Cc1ccc(Br)cc1)CC1CC1`, < 3.30; to `C#CCN(C)Cc1ccc(Br)cc1Cl`, 4.47. Still for that read-out and setting: to `C#CCN(C)Cc1ccc(Cl)c(Cl)c1` belongs 4.87; to `C#CCN(C)Cc1ccc(Br)cc1Br`, 3.64. Regarding `C#CCN(CCC=C)Cc1ccc(Br)cc1`, the negative logarithm of the IC50 (pIC50) in data set [1] is < 3.30. On the same count and under the same terms, as for `C#CCN(C)Cc1ccc(OC)cc1OC`, the figure is < 3.30; as for `C#CCN(C)Cc1ccccc1Cl`, 3.86. For `C#CCN(C)Cc1ccc(Br)cc1`, the Activity result in the data set with SUM-159-PT [2], in the data set with SUM-159-PT [3], in the data set with SUM-159-PT [4], in the data set on SUM-159-PT [5], with SUM-159-PT [6] and in the data set with SUM-159-PT [7] was “Non-Toxic” throughout. Moreover, the Activity entry in the data set with SUM-159-PT [8] is “Non-Toxic”. Also, the pIC50 in [9] is 6.52. Take `C#CCN(C)Cc1ccccc1[N+](=O)[O-]`: the negative-log IC50 (pIC50) in data set [1] was < 3.30.

As to `C#CCN(C)Cc1cc(Br)cs1`, the pIC50 in [1] is < 3.30.

Consider `C#CCN(C)Cc1ccc(Br)cc1C`, for which, in data set [1], the negative-log IC50 (pIC50) is 4.42.

Take `C#CCN(C)Cc1ccc(OC)cc1`: the pIC50 in [1] is 4.42.

Regarding `C#CCN(C)Cc1ccc([N+](=O)[O-])cc1`, the pIC50 in [1] is 4.37. For `C#CCN1CCc2cc(Br)ccc2C1`, in data set [1], the negative logarithm of the IC50 (pIC50) is < 3.30. On the same count and under the same terms, as for `C#CCN(C)Cc1ccc(Br)cc1F`, the figure is 4.38. Regarding `C#CCN(C)Cc1ccc(F)cc1Br`, the negative-log IC50 (pIC50) in data set [1] is < 3.30. As to `C#CCN(C)CCc1ccc(Br)cc1`, the pIC50 in data set [1] is < 3.30.

Turning to `C#CCN(C)Cc1ccc(C#N)cc1`, the negative logarithm of the IC50 (pIC50) in data set [1] is < 3.30. Still for that read-out and setting: to `C#CCN(C)Cc1ccc(Br)cc1OC` belongs 4.68. Consider `C#CCN(C)Cc1ccccc1` [PARGYLINE], for which the outcome with SUM-159-PT [10], in the data set with SUM-159-PT [11], with SUM-159-PT [12], in the data set with SUM-159-PT [13], with SUM-159-PT [14] and in the data set on SUM-159-PT [15] was inactive. Also, the pIC50 in data set [1] was 3.70.

Turning to `C#CCN(C)Cc1ccccc1Br`, the pIC50 in [1] was 3.70.

Consider `C#CC(C)N(C)Cc1ccc(Br)cc1` (centres undefined), for which the pIC50 in [1] was 3.40. Take `C#CCCN(C)Cc1ccc(Br)cc1`: in data set [1], the negative logarithm of the IC50 (pIC50) was < 3.30.

As for `C#CCN(CCC)Cc1ccc(Br)cc1`, the pIC50 in [1] is < 3.30.
